Experimental findings from ChEMBL document CHEMBL1156878, “New benzoxanthone derivatives as topoisomerase inhibitors and DNA cross-linkers” (Bioorg Med Chem, 2010) are described below.

Molecules are shown by their SMILES. Structures can show the parent of a compound that is named as a salt. Active and inactive are the calls of the source. The rule behind the calls is not given here.

Assay [1] has as its system HeLa. The assay can be described thus: Cytotoxicity against human HeLa cells after 48 hrs by MTT assay. The class given is functional, cell-based. Summed up:
(§1)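 Cells seeded at 2–4 × 10⁴ per well and held overnight at 37 °C, 5% CO₂, in medium with 10% FBS. On day 2 the medium was replaced with medium holding graded compound concentrations. Absorbance was read at 450 nm and fitted to a four-parameter logistic equation for IC₅₀. Mean ± SD of three experiments, each in triplicate.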
For orientation: Tetrazolium assays rely on reduction of a dye to a coloured formazan, in cell work by metabolically active cells.

Assay [2] has as its system HT-29. The assay is described as follows: Cytotoxicity against human HT-29 cells after 48 hrs […]. It counts as functional, cell-based. To be noted: HT-29, 48 h.
Assay [3] has as its system DU-145. The assay can be described thus: Cytotoxicity against human DU145 cells after 48 hrs by MTT assay. It counts as functional, cell-based. Particulars: DU-145, 48 h. The essentials:
as §1

The subject of assay [4] is MDA-MB-231. The assay can be described thus: Cytotoxicity against human MDA-MB-231 cells after 48 hrs by MTT assay. It counts as functional, cell-based. To be noted: MDA-MB-231, 48 h. Summed up:
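Cells seeded at 2–4 × 10⁴ per well and grown overnight in medium with 10% FBS at 37 °C, 5% CO₂. Medium was then replaced with medium holding graded compound concentrations. Absorbance was read at 450 nm and IC50 fitted to a four-parameter logistic equation. Mean of three experiments run in triplicate.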

In assay [5] the test system is HL-60. The assay can be described thus: Cytotoxicity against human HL60 cells after 48 hrs by MTT assay. The class given is functional, cell-based. Particulars: HL-60, 48 h. Summed up:
as §1

Assay [6] addresses T1, DNA topoisomerase 1 (Homo sapiens) (UniProt P11387).
T1 sequence (whole entry): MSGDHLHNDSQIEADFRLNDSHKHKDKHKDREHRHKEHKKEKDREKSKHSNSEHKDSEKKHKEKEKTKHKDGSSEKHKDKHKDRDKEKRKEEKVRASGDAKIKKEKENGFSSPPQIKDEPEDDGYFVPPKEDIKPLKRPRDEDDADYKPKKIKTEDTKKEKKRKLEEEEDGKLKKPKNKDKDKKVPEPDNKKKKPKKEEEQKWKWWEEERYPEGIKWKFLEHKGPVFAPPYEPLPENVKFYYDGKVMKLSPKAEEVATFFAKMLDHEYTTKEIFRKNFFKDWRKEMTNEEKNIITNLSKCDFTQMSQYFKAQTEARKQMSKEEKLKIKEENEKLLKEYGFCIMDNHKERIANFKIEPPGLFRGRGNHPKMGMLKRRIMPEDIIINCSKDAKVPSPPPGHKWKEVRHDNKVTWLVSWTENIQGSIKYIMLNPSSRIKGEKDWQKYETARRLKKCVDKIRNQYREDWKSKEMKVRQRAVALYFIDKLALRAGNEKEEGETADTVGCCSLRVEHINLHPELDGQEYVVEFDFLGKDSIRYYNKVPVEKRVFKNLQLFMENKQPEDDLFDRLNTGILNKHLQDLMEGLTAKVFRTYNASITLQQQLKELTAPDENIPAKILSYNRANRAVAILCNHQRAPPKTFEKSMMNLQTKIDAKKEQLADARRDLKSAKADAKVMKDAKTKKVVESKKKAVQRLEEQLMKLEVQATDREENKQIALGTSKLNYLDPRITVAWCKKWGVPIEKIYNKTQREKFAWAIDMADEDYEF
The assay can be described thus: Inhibition of human recombinant topoisomerase 1-mediated pBR322 DNA relaxation at 100 uM by gel electrophoresis. The essentials:
(§2)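 Relaxation of 100 ng supercoiled pBR322 by 0.4 units recombinant human topo I, with or without compound (20 mM DMSO stocks), at 37 °C for 30 min. Buffer: 10 mM Tris-HCl pH 7.9, 150 mM NaCl, 0.1% BSA, 1 mM spermidine, 5% glycerol. Run on 1% agarose gel in TAE at 15 V for 7 h, stained with ethidium bromide, bands quantified under UV to give inhibition ratio.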

The target in assay [7] is T1, DNA topoisomerase 1 (Homo sapiens). The assay is described as follows: Inhibition of human recombinant topoisomerase 1-mediated pBR322 DNA relaxation at 20 uM by gel electrophoresis. Summed up:
as §2

Assay [8] deals with DNA topoisomerase 2-alpha (Homo sapiens) (UniProt P11388). The assay is described as follows: Inhibition of human recombinant DNA topoisomerase 2alpha -mediated pBR322 DNA relaxation at 100 uM by gel electrophoresis. Summed up: (§3)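 Relaxation of 200 ng supercoiled pBR322 by 1 unit human topo IIα, with or without compound, at 30 °C for 30 min. Buffer: 10 mM Tris-HCl pH 7.9, 50 mM NaCl, 50 mM KCl, 5 mM MgCl₂, 1 mM EDTA, 1 mM ATP, 15 µg/mL BSA. Stopped with EDTA and run on 1% agarose gel in TAE at 25 V for 4 h. Band analysis gave inhibition ratio.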
Chain of DNA topoisomerase 2-alpha (Homo sapiens) (P11388 whole entry): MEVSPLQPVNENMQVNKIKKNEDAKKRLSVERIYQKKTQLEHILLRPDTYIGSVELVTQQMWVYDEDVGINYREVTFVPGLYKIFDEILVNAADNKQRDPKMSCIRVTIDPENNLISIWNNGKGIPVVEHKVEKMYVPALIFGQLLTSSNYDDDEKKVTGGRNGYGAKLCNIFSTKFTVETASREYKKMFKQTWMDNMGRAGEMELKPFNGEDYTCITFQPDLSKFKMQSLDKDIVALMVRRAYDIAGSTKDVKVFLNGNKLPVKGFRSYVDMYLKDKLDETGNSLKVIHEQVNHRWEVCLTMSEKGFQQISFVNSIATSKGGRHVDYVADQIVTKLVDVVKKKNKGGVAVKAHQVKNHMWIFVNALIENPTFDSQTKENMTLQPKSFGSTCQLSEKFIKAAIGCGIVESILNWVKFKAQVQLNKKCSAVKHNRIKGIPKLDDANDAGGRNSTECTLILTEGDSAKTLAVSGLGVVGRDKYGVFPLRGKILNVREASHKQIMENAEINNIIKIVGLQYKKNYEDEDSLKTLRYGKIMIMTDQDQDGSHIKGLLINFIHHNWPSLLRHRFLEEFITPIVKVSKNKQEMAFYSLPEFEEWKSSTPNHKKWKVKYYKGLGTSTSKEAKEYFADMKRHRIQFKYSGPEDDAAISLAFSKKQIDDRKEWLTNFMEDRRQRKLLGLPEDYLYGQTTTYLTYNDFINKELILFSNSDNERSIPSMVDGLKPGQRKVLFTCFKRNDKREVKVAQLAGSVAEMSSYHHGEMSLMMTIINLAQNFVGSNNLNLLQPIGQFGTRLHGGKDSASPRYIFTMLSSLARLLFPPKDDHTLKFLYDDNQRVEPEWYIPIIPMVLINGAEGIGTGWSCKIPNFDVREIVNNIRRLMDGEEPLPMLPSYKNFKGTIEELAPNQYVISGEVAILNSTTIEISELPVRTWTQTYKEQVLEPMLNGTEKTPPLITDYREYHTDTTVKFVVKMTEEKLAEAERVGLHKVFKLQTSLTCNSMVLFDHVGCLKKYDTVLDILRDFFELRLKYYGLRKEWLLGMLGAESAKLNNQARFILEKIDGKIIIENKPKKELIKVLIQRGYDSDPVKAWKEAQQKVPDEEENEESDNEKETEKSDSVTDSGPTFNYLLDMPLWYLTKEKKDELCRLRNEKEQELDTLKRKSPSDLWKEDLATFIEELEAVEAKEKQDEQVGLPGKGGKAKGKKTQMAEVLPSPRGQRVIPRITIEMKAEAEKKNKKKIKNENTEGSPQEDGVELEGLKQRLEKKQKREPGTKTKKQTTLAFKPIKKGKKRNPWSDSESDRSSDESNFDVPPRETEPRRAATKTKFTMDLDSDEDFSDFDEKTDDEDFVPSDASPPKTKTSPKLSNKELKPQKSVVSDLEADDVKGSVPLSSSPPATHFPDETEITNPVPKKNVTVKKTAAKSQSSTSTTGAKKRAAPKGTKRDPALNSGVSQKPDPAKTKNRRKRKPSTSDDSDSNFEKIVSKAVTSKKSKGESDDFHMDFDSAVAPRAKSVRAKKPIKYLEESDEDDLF

The target is the same in assay [9]. The assay can be described thus: Inhibition of human recombinant DNA topoisomerase 2alpha -mediated pBR322 DNA relaxation at 20 uM by gel electrophoresis. The essentials:
as §3

In assay [10] the test system is Nucleic Acid. The assay is described as follows: Induction of DNA cross linking in linearized pBR322 at 100 uM by alkaline gel electrophoresis. The class given is nucleic-acid assay. To be noted: Escherichia coli. The essentials:
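pBR322 was linearized with EcoRI and ethanol-precipitated, then incubated with compound for 2 h at room temperature in 10 mM Tris–HCl, 1 mM EDTA, pH 8.0. Samples ran on a denaturing 1.2% alkaline agarose gel in 50 mM NaOH, 1 mM EDTA. The gel was neutralized 1 h in 100 mM Tris, 150 mM NaCl, pH 7.6, alongside a HindIII marker.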

For the compound `O=c1c2ccc3ccccc3c2oc2cc(OCC3CS3)cc(OCC3CS3)c12` (stereo unspecified), the IC50 was 25.6 µM in [1]; more than 50 µM in assay [2]; 5.66 µM in assay [3]; more than 50 µM in [4]; 37 µM in [5]. The inhibition in assay [6] amounted to 79%; in assay [7], 56.5%; in assay [8], 71.9%; in [9] it was 72.7%.

For `O=c1c2c(OCC3CS3)cc(OCC3CS3)cc2oc2ccc3ccccc3c12` (stereo unspecified), the IC50 in [1] was determined as 24.9 µM; in [2] it was 0.75 µM; in assay [3], 1.32 µM; in assay [4], 18.9 µM; in assay [5], 1.85 µM. For the same compound, the inhibition in assay [6] was -0%; in assay [7] it was -0%; in assay [8], 4.4%; in assay [9] it was 8.4%.

Regarding `CC[C@@]1(O)C(=O)OCc2c1cc1n(c2=O)Cc2cc3ccccc3nc2-1` [CAMPTOTHECIN], the IC50 in assay [1] is 0.86 µM; in assay [2], 0.85 µM; in assay [3], 3.57 µM; in [4] it was 0.92 µM; in assay [5] it was 0.065 µM.

Turning to `O=c1c2cc3ccccc3cc2oc2cc(OCC3CS3)cc(O)c12` (stereo unspecified), the IC50 came out at 8.52 µM in assay [1]; 5.4 µM in assay [2]; 1.55 µM in assay [3]; 14.8 µM in [4]; 2.48 µM in [5]. In addition, the inhibition in assay [6] is 0.5%; in assay [7] it was -0%; in assay [8], -0%; in [9], 7.2%.

In the case of `O=c1c2c(O)cc(OCC3CS3)cc2oc2ccc3ccccc3c12` (stereo unspecified), the IC50 in assay [1] is more than 100 µM; in assay [2], 3.58 µM; in [3], 8.76 µM; in assay [4], 29.1 µM; in assay [5], 3.48 µM. Moreover, the inhibition in assay [6] was -0%; in [7] it was 2.4%; in [8], 5.3%; in assay [9], -0%.

Regarding `O=c1c2ccc3ccccc3c2oc2cc(OCC3CS3)cc(O)c12` (stereo unspecified), the IC50 in [1] is more than 50 µM; in assay [2] it was more than 50 µM; in assay [3], 10.8 µM; in assay [4], more than 50 µM; in [5] it was 22.6 µM. The inhibition in assay [6] is 15.6%; in assay [7], 2.5%; in assay [8], 13.9%; in [9], -0%.

For `O=c1c2cc3ccccc3cc2oc2cc(OCC3CO3)cc(O)c12` (stereo unspecified), the IC50 in assay [1] is more than 100 µM; in [2], 2.34 µM; in assay [3] it was 36.2 µM; in assay [4], 15.1 µM; in assay [5], 9.4 µM. For the same compound, the inhibition in assay [6] is 13.7%; in assay [7], 2.6%; in assay [8], -0%; in [9], -0%.

Consider `O=c1c2c(O)cc(OCC3CO3)cc2oc2ccc3ccccc3c12` (stereo unspecified), for which the IC50 in assay [1] is more than 100 µM; in assay [2] it was 0.96 µM; in [3], 1.4 µM; in assay [4], more than 50 µM; in assay [5], 2.31 µM. For the same compound, the inhibition in assay [6] is -0%; in assay [7], 9.7%; in assay [8] it was 3.7%; in assay [9], -0%.

`O=c1c2ccc3ccccc3c2oc2cc(OCC3CO3)cc(O)c12` (stereo unspecified): the IC50 in assay [1] is more than 50 µM; in assay [2] it was 18.9 µM; in assay [3] it was 2.56 µM; in assay [4], 0.73 µM; in [5] it was 3.67 µM. Also, the inhibition was 1.7% in assay [6], 10.6% in assay [7], 9% in assay [8] and 5.5% in assay [9].

For `O=c1c2c(OCC3CO3)cc(OCC3CO3)cc2oc2ccc3ccccc3c12` (stereo unspecified), the IC50 is 10.2 µM in [1]; 7.38 µM in assay [2]; 3.44 µM in assay [3]; more than 50 µM in assay [4]; 6.47 µM in assay [5]. The inhibition is 18% in [6], -0% in [7], 1% in assay [8] and -0% in assay [9]. Also, the result in assay [10] was inactive.

Consider `O=c1c2cc3ccccc3cc2oc2cc(OCC3CS3)cc(OCC3CS3)c12` (stereo unspecified), for which the IC50 in assay [1] stood at 8.01 µM; in [2], 1.66 µM; in [3], 19.4 µM; in assay [4], 5.16 µM; in assay [5], 5.13 µM. The inhibition in assay [6] was 4.3%; in assay [7] it was -0%; in assay [8], 1.9%; in assay [9] it was 13.5%.

For the compound `COc1cc([C@@H]2c3cc4c(cc3[C@@H](O[C@@H]3O[C@@H]5CO[C@@H](C)O[C@H]5[C@H](O)[C@H]3O)[C@H]3COC(=O)[C@H]23)OCO4)cc(OC)c1O` [ETOPOSIDE], the IC50 is 0.47 µM in assay [1]; 1.42 µM in assay [2]; 1.63 µM in assay [3]; 2.87 µM in assay [4]; 0.97 µM in [5].

Take `O=c1c2cc3ccccc3cc2oc2cc(OCC3CO3)cc(OCC3CO3)c12` (stereo unspecified): the IC50 in assay [1] was determined as 2.19 µM; in [2], 0.6 µM; in assay [3], 3.01 µM; in assay [4], 1.64 µM; in assay [5] it was 5.13 µM. For the same compound, the inhibition was 12.3% in assay [6], 8.8% in assay [7], 60.1% in assay [8] and 8.9% in assay [9]. The result in [10] was Active.

With `O=c1c2ccc3ccccc3c2oc2cc(OCC3CO3)cc(OCC3CO3)c12` (stereo unspecified), the IC50 in assay [1] was found to be 24.2 µM; in assay [2] it was 8.2 µM; in assay [3] it was 1.29 µM; in [4] it was 7.43 µM; in [5], 5.4 µM. Moreover, the inhibition in assay [6] is 11.9%; in [7], -0%; in [8] it was 5.7%; in assay [9], 0.1%. In assay [10], the result was Active.

Turning to `COc1cccc2c1C(=O)c1c(O)c3c(c(O)c1C2=O)C[C@@](O)(C(=O)CO)C[C@@H]3O[C@H]1C[C@H](N)[C@H](O)[C@H](C)O1` [DOXORUBICIN HYDROCHLORIDE], the IC50 amounted to 0.71 µM in assay [1]; 0.95 µM in [2]; 1.19 µM in [3]; 3.15 µM in [4]; 0.94 µM in assay [5].

By IC50 is commonly meant the concentration that inhibits the measured activity by half. Usually inhibition stands for the change of the read-out against control, counted positive when it falls.
